From ChEMBL document CHEMBL5058577, “EUbOPEN Chemogenomics Library 2 (Multiplex)” (2022)

Test system: HEK-293T
Test: Multiplex assay against HEK293T
Assay type: toxicity, cell-based
Settings: human
Summary of the method: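 Values for tubulin, mitochondrial-mass and membrane-permeability phenotypes are per cents of cells with healthy nuclei. These cells were identified by CellPathfinder machine-learning gating of live cells that had been stained at seeding with Hoechst33342, BioTracker Green Microtubule Cytoskeleton Dye, MitoTracker Red and Annexin V Alexa Fluor 680 and imaged on a CQ1 microscope at 37°C and 5% CO2 after compound addition. The gating first set Hoechst high-intensity objects apart from normal cells, then split normal cells into healthy, pyknosed or fragmented nuclei, and pyknosed cells into mitotic or apoptotic.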

[1] = 12 h, 1 µM, compound concentration 1 uM, replicate 1
[2] = 12 h, 1 µM, compound concentration 1 uM, replicate 2
[3] = 12 h, 10 µM, compound concentration 10 uM, replicate 1
[4] = 12 h, 10 µM, compound concentration 10 uM, replicate 2
[5] = 24 h, 1 µM, compound concentration 1 uM, replicate 1
[6] = 24 h, 1 µM, compound concentration 1 uM, replicate 2
[7] = 24 h, 10 µM, compound concentration 10 uM, replicate 1
[8] = 24 h, 10 µM, compound concentration 10 uM, replicate 2
[9] = 48 h, 1 µM, compound concentration 1 uM, replicate 1
[10] = 48 h, 1 µM, compound concentration 1 uM, replicate 2
[11] = 48 h, 10 µM, compound concentration 10 uM, replicate 1
[12] = 48 h, 10 µM, compound concentration 10 uM, replicate 2

## Cc1ccc(-c2ccc(F)cc2COc2ccc(CCC(=O)O)cc2)cc1
[1]
  Population Apoptotic (%): 42%
  Population Fragmented Nuclei (%): 6%
  Population Healthy Nuclei (%): 82%
  Population Hoechst High Intensity Objects (%): 9%
  Population Mitochondria Different-Phenotype (%): 36%
  Population Mitotic Cells (%): 57%
  Population Normal (%): 90%
  Population Tubulin-Different-Phenotype (%): 18%
  Total Cell Count: 465
[2]
  Population Apoptotic (%): 33%
  Population Healthy Nuclei (%): 77%
  Population Mitochondria Different-Phenotype (%): 50%
  Population Mitotic Cells (%): 66%
  Population Pyknosed Nuclei (%): 15%
  Total Cell Count: 324
[3]
  Population Apoptotic (%): 32%
  Population Fragmented Nuclei (%): 10%
  Population Healthy Nuclei (%): 79%
  Population Hoechst High Intensity Objects (%): 7%
  Population Mitochondria Different-Phenotype (%): 46%
  Population Mitotic Cells (%): 67%
  Population Normal (%): 92%
  Population Pyknosed Nuclei (%): 10%
  Population Tubulin-Different-Phenotype (%): 33%
  Total Cell Count: 329
[4]
  Population Apoptotic (%): 42%
  Population Fragmented Nuclei (%): 7%
  Population Healthy Nuclei (%): 83%
  Population Hoechst High Intensity Objects (%): 6%
  Population Mitochondria Different-Phenotype (%): 58%
  Population Mitotic Cells (%): 57%
  Population Normal (%): 93%
  Population Pyknosed Nuclei (%): 9%
  Population Tubulin-Different-Phenotype (%): 15%
  Total Cell Count: 396
[5]
  Population Apoptotic (%): 16%
  Population Fragmented Nuclei (%): 10%
  Population Healthy Nuclei (%): 82%
  Population Hoechst High Intensity Objects (%): 3%
  Population Mitochondria Different-Phenotype (%): 16%
  Population Mitotic Cells (%): 84%
  Population Normal (%): 96%
  Population Pyknosed Nuclei (%): 7%
  Population Tubulin-Different-Phenotype (%): 10%
  Total Cell Count: 688
[6]
  Population Apoptotic (%): 52%
  Population Fragmented Nuclei (%): 9%
  Population Healthy Nuclei (%): 80%
  Population Hoechst High Intensity Objects (%): 7%
  Population Mitochondria Different-Phenotype (%): 33%
  Population Mitotic Cells (%): 47%
  Population Normal (%): 92%
  Population Pyknosed Nuclei (%): 9%
  Population Tubulin-Different-Phenotype (%): 13%
  Total Cell Count: 445
[7]
  Population Apoptotic (%): 36%
  Population Fragmented Nuclei (%): 11%
  Population Healthy Nuclei (%): 76%
  Population Hoechst High Intensity Objects (%): 5%
  Population Mitochondria Different-Phenotype (%): 30%
  Population Mitotic Cells (%): 63%
  Population Normal (%): 94%
  Population Tubulin-Different-Phenotype (%): 18%
  Total Cell Count: 397
[8]
  Population Apoptotic (%): 51%
  Population Fragmented Nuclei (%): 6%
  Population Healthy Nuclei (%): 87%
  Population Hoechst High Intensity Objects (%): 3%
  Population Mitochondria Different-Phenotype (%): 37%
  Population Mitotic Cells (%): 48%
  Population Normal (%): 96%
  Population Pyknosed Nuclei (%): 6%
  Population Tubulin-Different-Phenotype (%): 13%
  Total Cell Count: 461
[9]
  Population Apoptotic (%): 17%
  Population Fragmented Nuclei (%): 15%
  Population Healthy Nuclei (%): 79%
  Population Hoechst High Intensity Objects (%): 1%
  Population Mitochondria Different-Phenotype (%): 7%
  Population Mitotic Cells (%): 82%
  Population Normal (%): 98%
  Population Pyknosed Nuclei (%): 5%
  Population Tubulin-Different-Phenotype (%): 8%
  Total Cell Count: 1149
[10]
  Population Apoptotic (%): 36%
  Population Fragmented Nuclei (%): 14%
  Population Healthy Nuclei (%): 77%
  Population Mitochondria Different-Phenotype (%): 18%
  Population Mitotic Cells (%): 63%
  Population Normal (%): 97%
  Population Pyknosed Nuclei (%): 8%
  Population Tubulin-Different-Phenotype (%): 9%
  Total Cell Count: 631
[11]
  Population Apoptotic (%): 24%
  Population Fragmented Nuclei (%): 12%
  Population Healthy Nuclei (%): 78%
  Population Mitochondria Different-Phenotype (%): 17%
  Population Mitotic Cells (%): 75%
  Population Normal (%): 97%
  Population Pyknosed Nuclei (%): 8%
  Population Tubulin-Different-Phenotype (%): 9%
  Total Cell Count: 713
[12]
  Population Apoptotic (%): 31%
  Population Fragmented Nuclei (%): 15%
  Population Healthy Nuclei (%): 79%
  Population Hoechst High Intensity Objects (%): 4%
  Population Mitochondria Different-Phenotype (%): 16%
  Population Mitotic Cells (%): 68%
  Population Normal (%): 95%
  Population Pyknosed Nuclei (%): 5%
  Population Tubulin-Different-Phenotype (%): 8%
  Total Cell Count: 702

## CSCC[C@H](NC=O)C(=O)N[C@@H](CC(C)C)C(=O)N[C@@H](Cc1ccccc1)C(=O)O
[1]
  Population Mitochondria Different-Phenotype (%): 47%
  Population Tubulin-Different-Phenotype (%): 23%
  Total Cell Count: 466
[2]
  Population Apoptotic (%): 28%
  Population Mitochondria Different-Phenotype (%): 57%
  Population Mitotic Cells (%): 71%
  Population Tubulin-Different-Phenotype (%): 16%
  Total Cell Count: 437
[3]
  Population Mitochondria Different-Phenotype (%): 52%
  Population Tubulin-Different-Phenotype (%): 37%
  Total Cell Count: 366
[4]
  Population Apoptotic (%): 54%
  Population Mitochondria Different-Phenotype (%): 64%
  Population Mitotic Cells (%): 45%
  Population Tubulin-Different-Phenotype (%): 31%
  Total Cell Count: 375
[5]
  Population Apoptotic (%): 21%
  Population Mitochondria Different-Phenotype (%): 21%
  Population Mitotic Cells (%): 78%
  Population Tubulin-Different-Phenotype (%): 14%
  Total Cell Count: 679
[6]
  Population Mitochondria Different-Phenotype (%): 37%
  Population Tubulin-Different-Phenotype (%): 12%
  Total Cell Count: 550
[7]
  Population Apoptotic (%): 25%
  Population Mitochondria Different-Phenotype (%): 38%
  Population Mitotic Cells (%): 75%
  Population Tubulin-Different-Phenotype (%): 25%
  Total Cell Count: 479
[8]
  Population Apoptotic (%): 36%
  Population Mitochondria Different-Phenotype (%): 53%
  Population Mitotic Cells (%): 64%
  Population Tubulin-Different-Phenotype (%): 22%
  Total Cell Count: 490
[9]
  Population Apoptotic (%): 29%
  Population Mitochondria Different-Phenotype (%): 12%
  Population Tubulin-Different-Phenotype (%): 12%
  Total Cell Count: 1154
[10]
  Population Apoptotic (%): 20%
  Population Mitochondria Different-Phenotype (%): 17%
  Population Mitotic Cells (%): 79%
  Total Cell Count: 838
[11]
  Population Apoptotic (%): 28%
  Population Mitochondria Different-Phenotype (%): 24%
  Population Mitotic Cells (%): 71%
  Population Tubulin-Different-Phenotype (%): 12%
  Total Cell Count: 704
[12]
  Population Apoptotic (%): 36%
  Population Mitochondria Different-Phenotype (%): 28%
  Population Mitotic Cells (%): 63%
  Population Tubulin-Different-Phenotype (%): 14%
  Total Cell Count: 674

## COc1ccccc1N1CCN(CCCCNC(=O)c2ccc3ccccc3c2)CC1.Cl
[1]
  Population Apoptotic (%): 45%
  Population Healthy Nuclei (%): 81%
  Population Hoechst High Intensity Objects (%): 6%
  Population Mitochondria Different-Phenotype (%): 53%
  Population Mitotic Cells (%): 54%
  Population Normal (%): 93%
  Population Tubulin-Different-Phenotype (%): 41%
  Total Cell Count: 430
[2]
  Population Apoptotic (%): 36%
  Population Healthy Nuclei (%): 79%
  Population Hoechst High Intensity Objects (%): 5%
  Population Mitochondria Different-Phenotype (%): 76%
  Population Mitotic Cells (%): 63%
  Population Normal (%): 94%
  Population Tubulin-Different-Phenotype (%): 35%
  Total Cell Count: 354
[3]
  Population Apoptotic (%): 71%
  Population Healthy Nuclei (%): 69%
  Population Hoechst High Intensity Objects (%): 16%
  Population Mitochondria Different-Phenotype (%): 90%
  Population Mitotic Cells (%): 28%
  Population Normal (%): 83%
  Population Tubulin-Different-Phenotype (%): 75%
  Total Cell Count: 321
[4]
  Population Apoptotic (%): 70%
  Population Healthy Nuclei (%): 75%
  Population Hoechst High Intensity Objects (%): 15%
  Population Mitochondria Different-Phenotype (%): 93%
  Population Mitotic Cells (%): 29%
  Population Normal (%): 84%
  Population Tubulin-Different-Phenotype (%): 72%
  Total Cell Count: 256
[5]
  Population Apoptotic (%): 27%
  Population Healthy Nuclei (%): 78%
  Population Hoechst High Intensity Objects (%): 6%
  Population Mitochondria Different-Phenotype (%): 38%
  Population Mitotic Cells (%): 72%
  Population Normal (%): 93%
  Population Tubulin-Different-Phenotype (%): 32%
  Total Cell Count: 561
[6]
  Population Apoptotic (%): 36%
  Population Healthy Nuclei (%): 82%
  Population Mitochondria Different-Phenotype (%): 62%
  Population Mitotic Cells (%): 63%
  Population Tubulin-Different-Phenotype (%): 26%
  Total Cell Count: 444
[7]
  Population Apoptotic (%): 56%
  Population Healthy Nuclei (%): 74%
  Population Hoechst High Intensity Objects (%): 13%
  Population Mitochondria Different-Phenotype (%): 96%
  Population Mitotic Cells (%): 43%
  Population Normal (%): 86%
  Population Tubulin-Different-Phenotype (%): 87%
  Total Cell Count: 393
[8]
  Population Apoptotic (%): 60%
  Population Healthy Nuclei (%): 69%
  Population Hoechst High Intensity Objects (%): 17%
  Population Mitochondria Different-Phenotype (%): 94%
  Population Mitotic Cells (%): 39%
  Population Normal (%): 82%
  Population Tubulin-Different-Phenotype (%): 66%
  Total Cell Count: 276
[9]
  Population Apoptotic (%): 20%
  Population Healthy Nuclei (%): 81%
  Population Hoechst High Intensity Objects (%): 3%
  Population Mitochondria Different-Phenotype (%): 34%
  Population Mitotic Cells (%): 79%
  Population Normal (%): 96%
  Population Tubulin-Different-Phenotype (%): 20%
  Total Cell Count: 841
[10]
  Population Apoptotic (%): 46%
  Population Healthy Nuclei (%): 78%
  Population Hoechst High Intensity Objects (%): 5%
  Population Mitochondria Different-Phenotype (%): 37%
  Population Mitotic Cells (%): 53%
  Population Normal (%): 94%
  Population Tubulin-Different-Phenotype (%): 22%
  Total Cell Count: 635
[11]
  Population Apoptotic (%): 60%
  Population Healthy Nuclei (%): 77%
  Population Hoechst High Intensity Objects (%): 8%
  Population Mitochondria Different-Phenotype (%): 88%
  Population Mitotic Cells (%): 40%
  Population Normal (%): 91%
  Population Tubulin-Different-Phenotype (%): 73%
  Total Cell Count: 519
[12]
  Population Apoptotic (%): 78%
  Population Healthy Nuclei (%): 78%
  Population Hoechst High Intensity Objects (%): 10%
  Population Mitotic Cells (%): 21%
  Population Normal (%): 89%
  Population Tubulin-Different-Phenotype (%): 71%
  Total Cell Count: 329
